Data reported in ChEMBL document CHEMBL4229525, “Anti-angiogenic and anticancer effects of baicalein derivatives based on transgenic zebrafish model” (Bioorg Med Chem, 2018).

Columns and labels:
A549 [1] = experiment: Induction of apoptosis in human A549 cells assessed as live cells at 2.5 uM after 48 hrs by Annexin-V-FITC/propidium iodide staining based flow cytometry (reference value: 75.2%); type: functional
Method in brief: (§1)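 A549 cells were plated at 2 × 10⁵ per well and held at 37 °C, 5% CO₂ for 24 h before compound was added. After treatment, cells were stained with annexin V-FITC plus propidium iodide for 30 min at 25 °C. Quadrants were read by flow cytometry: Q3 early apoptotic, Q2 late apoptotic.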

A549 [2] = experiment: Induction of apoptosis in human A549 cells assessed as early apoptotic cells at 2.5 uM after 48 hrs by Annexin-V-FITC/propidium iodide staining based flow cytometry (reference value: 15.2%); type: functional; method in brief: as §1
A549 [3] = experiment: Induction of apoptosis in human A549 cells assessed as late apoptotic cells at 2.5 uM after 48 hrs by Annexin-V-FITC/propidium iodide staining based flow cytometry (reference value: 4.05%); type: functional; method in brief: as §1
A549 [4] = experiment: Induction of apoptosis in human A549 cells assessed as necrotic cells at 2.5 uM after 48 hrs by Annexin-V-FITC/propidium iodide staining based flow cytometry (reference value: 5.45%); type: functional; method in brief: as §1
Danio rerio [5] = organism: Danio rerio; experiment: Antiangiogenic activity in 24 to 72 hrs post fertilized zebra fish embryo harboring fli1:EGFP after 48 hrs by fluorescence microscopic analysis; type: functional
Method in brief: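 Tg(fli1:EGFP) zebrafish: 20 dechorionated 24 hpf embryos per group in 1 mL embryo water with compound (1, 5, 10, 25, 50, 75, 100, 150, 200 μM), 28.5 °C for 48 h. Embryos anaesthetised in 0.016% tricaine; ISVs imaged by fluorescence microscopy at 72 hpf and scored for vessel defects and overall morphology. SU5416 positive control.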

Danio rerio [6] = organism: Danio rerio; experiment: Toxicity in 24 to 72 hrs post fertilized zebra fish embryo harboring fli1:EGFP; type: organism-based; conditions: zebrafish, in vivo
Method in brief: (§2)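 Dechorionated Tg(fli1:EGFP) embryos at 24 hpf, 20 per group, were kept in 1 mL embryo water with compound at 28.5 °C for a further 48 h. Compound was tested at 1, 5, 10, 25, 50, 75, 100, 150 and 200 μM. At 72 hpf, embryos anaesthetised with 0.016% tricaine had their ISVs imaged by fluorescence microscopy, with SU5416 as positive control. Definitions used: LOEC is anti-angiogenic effect in most larvae; LOTC is lowest toxic concentration; LC100 is total embryo lethality. TI = LOTC/LOEC; AI = LC100/LOEC.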

[7] = Toxicity index, ratio of MTC for 24 to 72 hrs post fertilized zebra fish embryo harboring fli1:EGFP to MEC for antiangiogenic activity in 24 to 72 hrs post fertilized zebra fish embryo harboring fli1:EGFP; type: organism-based, Danio rerio; conditions: fli1:EGFP transgenic, zebrafish, in vivo; method in brief: as §2
[8] = Antiangiogenic index, ratio of LC100 for 24 to 72 hrs post fertilized zebra fish embryo harboring fli1:EGFP to MEC for antiangiogenic activity in 24 to 72 hrs post fertilized zebra fish embryo harboring fli1:EGFP; type: toxicity, organism-based, Danio rerio; conditions: fli1:EGFP transgenic, zebrafish, in vivo; method in brief: as §2

SMILES	Activity (A549 [1])	Activity (A549 [2])	Activity (A549 [3])	Activity (A549 [4])	MEC (Danio rerio [5])	LC100 (Danio rerio [6])	MTC (Danio rerio [6])	selectivity ratio [7]	selectivity ratio [8]
O=C(O)c1cc(O)c(O)c(O)c1 [GALLIC ACID]	39.5%	32.6%	20.2%	6.7%	–	–	–	–	–
O=C(COc1c(OCc2ccccc2)cc2oc(-c3ccccc3)cc(=O)c2c1O)N1CCCC1	–	–	–	–	100 µM	> 200 µM	100 µM	1	> 2
O=C(COc1c(O)cc2oc(-c3ccccc3)cc(=O)c2c1O)NCCO	–	–	–	–	200 µM	200 µM	200 µM	1	1
